Test results as given in ChEMBL document CHEMBL2429711, “[(11)C]MK-4232: The First Positron Emission Tomography Tracer for the Calcitonin Gene-Related Peptide Receptor” (ACS Med Chem Lett, 2013).

Key:
[1] = biological target: MDR1 (ABCB1) (Homo sapiens, UniProt P08183); assay: Efflux ratio of human MDR1-mediated drug transport from basolateral to apical side over apical to basolateral side in pig LLC cells expressing human MDR1 at 5 uM; type: ADME, cell-based; conditions: LLC-PK1
Outline: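 P-gp transport ratio BA/AB in LLC-MDR1 cells, test compound at 5 μM.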

[2] = Fraction unbound in monkey plasma by equillibrium dialysis method; type: ADME, cell-free, Macaca mulatta; conditions: rhesus monkey
Outline: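 Plasma unbound fraction by equilibrium dialysis.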

[3] = biological target: T1, Calcitonin gene-related peptide type 1 receptor (Homo sapiens, UniProt O60894+Q16602); assay: Displacement of [125I]-hCGRP from human CGRP receptor expressed in HEK293 cells; type: cell-based
T1 sequence (Q16602 whole entry, one chain of several): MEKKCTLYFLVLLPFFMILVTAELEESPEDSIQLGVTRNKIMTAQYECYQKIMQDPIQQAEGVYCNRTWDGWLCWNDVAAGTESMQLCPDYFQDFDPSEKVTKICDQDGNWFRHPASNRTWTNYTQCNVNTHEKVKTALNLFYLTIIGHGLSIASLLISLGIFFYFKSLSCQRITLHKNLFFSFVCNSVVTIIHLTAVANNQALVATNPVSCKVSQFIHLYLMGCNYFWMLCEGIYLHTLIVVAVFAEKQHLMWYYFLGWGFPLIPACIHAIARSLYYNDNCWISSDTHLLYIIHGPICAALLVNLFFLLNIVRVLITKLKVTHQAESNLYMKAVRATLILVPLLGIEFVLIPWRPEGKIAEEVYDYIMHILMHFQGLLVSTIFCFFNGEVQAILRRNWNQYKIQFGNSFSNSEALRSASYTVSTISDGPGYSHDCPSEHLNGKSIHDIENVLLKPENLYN
Outline: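 Ki for inhibition of 125I-hCGRP binding; membranes from HEK293 cells stably expressing human CLR/RAMP1; replicate number given per value.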

[4] = Ratio of AUC in rhesus monkey CSF to AUC in rhesus monkey plasma; type: ADME, Macaca mulatta
Outline: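 Cisterna magna-ported rhesus monkeys dosed; CSF AUC divided by plasma AUC.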

[5] = Drug uptake in iv dosed rhesus monkey cerebellum after 80 mins; type: ADME, organism-based, Macaca mulatta; conditions: in vivo
Outline: (§1)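 Anesthetized rhesus monkeys given [11C]-tracer i.v.; PET specific uptake value (SUV) read in cerebellum or white matter at 80 min postdose.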

[6] = Binding affinity to rhesus monkey CGRP receptor by radioligand binding assay; parameters: species or system Macaca mulatta
[7] = Apparent passive permeability across pig LLC-PK1 cells; type: ADME, cell-based, Sus scrofa
Outline: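 Permeability measured in control LLC-PK1 cells.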

[8] = biological target: T1, Calcitonin gene-related peptide type 1 receptor; assay: Antagonist activity at CGRP receptor (unknown origin) by cell based cAMP assay; type: functional
[9] = Lipophilicity, log D of the compound at pH 7.0 by HPLC analysis; type: physicochemical; conditions: buffer
Outline: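 logD measured by HPLC at pH 7.0.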

[10] = Drug uptake in iv dosed rhesus monkey white matter after 80 mins; type: ADME, organism-based, Macaca mulatta; conditions: in vivo; outline: as §1
[11] = biological target: T1, Calcitonin gene-related peptide type 1 receptor; assay: Antagonist activity at CGRP receptor (unknown origin) by cell based cAMP assay in presence of human serum; type: functional
Outline: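 cAMP functional antagonism measured with 50% human serum added.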

[12] = biological target: Calcitonin gene-related peptide type 1 receptor (Homo sapiens) (UniProt Q16602); assay: Ratio of IC50 for CGRP receptor (unknown origin) to IC50 for CGRP receptor (unknown origin) in presence of human serum
Chain of Calcitonin gene-related peptide type 1 receptor (Homo sapiens) (Q16602 whole entry): as the sequence (Q16602 whole entry, one chain of several) above

[13] = system: CGRP receptor (Macaca mulatta); assay: Ratio of drug uptake in iv dosed rhesus monkey cerebellum to drug uptake in iv dosed rhesus monkey white matter; conditions: in vivo
[14] = Fraction unbound in rhesus monkey CSF; type: ADME, Macaca mulatta, Cerebrospinal fluid
[15] = organism: Macaca mulatta; assay: Binding affinity to rhesus monkey cerebellum CGRP receptor; type: tissue-based
[16] = biological target: Calcitonin gene-related peptide type 1 receptor (Homo sapiens) (UniProt Q16602); assay: Ratio of Bmax to Ki for human CGRP receptor expressed in HEK293 cells; type: cell-based

Chain of MDR1 (ABCB1) (P08183 whole entry): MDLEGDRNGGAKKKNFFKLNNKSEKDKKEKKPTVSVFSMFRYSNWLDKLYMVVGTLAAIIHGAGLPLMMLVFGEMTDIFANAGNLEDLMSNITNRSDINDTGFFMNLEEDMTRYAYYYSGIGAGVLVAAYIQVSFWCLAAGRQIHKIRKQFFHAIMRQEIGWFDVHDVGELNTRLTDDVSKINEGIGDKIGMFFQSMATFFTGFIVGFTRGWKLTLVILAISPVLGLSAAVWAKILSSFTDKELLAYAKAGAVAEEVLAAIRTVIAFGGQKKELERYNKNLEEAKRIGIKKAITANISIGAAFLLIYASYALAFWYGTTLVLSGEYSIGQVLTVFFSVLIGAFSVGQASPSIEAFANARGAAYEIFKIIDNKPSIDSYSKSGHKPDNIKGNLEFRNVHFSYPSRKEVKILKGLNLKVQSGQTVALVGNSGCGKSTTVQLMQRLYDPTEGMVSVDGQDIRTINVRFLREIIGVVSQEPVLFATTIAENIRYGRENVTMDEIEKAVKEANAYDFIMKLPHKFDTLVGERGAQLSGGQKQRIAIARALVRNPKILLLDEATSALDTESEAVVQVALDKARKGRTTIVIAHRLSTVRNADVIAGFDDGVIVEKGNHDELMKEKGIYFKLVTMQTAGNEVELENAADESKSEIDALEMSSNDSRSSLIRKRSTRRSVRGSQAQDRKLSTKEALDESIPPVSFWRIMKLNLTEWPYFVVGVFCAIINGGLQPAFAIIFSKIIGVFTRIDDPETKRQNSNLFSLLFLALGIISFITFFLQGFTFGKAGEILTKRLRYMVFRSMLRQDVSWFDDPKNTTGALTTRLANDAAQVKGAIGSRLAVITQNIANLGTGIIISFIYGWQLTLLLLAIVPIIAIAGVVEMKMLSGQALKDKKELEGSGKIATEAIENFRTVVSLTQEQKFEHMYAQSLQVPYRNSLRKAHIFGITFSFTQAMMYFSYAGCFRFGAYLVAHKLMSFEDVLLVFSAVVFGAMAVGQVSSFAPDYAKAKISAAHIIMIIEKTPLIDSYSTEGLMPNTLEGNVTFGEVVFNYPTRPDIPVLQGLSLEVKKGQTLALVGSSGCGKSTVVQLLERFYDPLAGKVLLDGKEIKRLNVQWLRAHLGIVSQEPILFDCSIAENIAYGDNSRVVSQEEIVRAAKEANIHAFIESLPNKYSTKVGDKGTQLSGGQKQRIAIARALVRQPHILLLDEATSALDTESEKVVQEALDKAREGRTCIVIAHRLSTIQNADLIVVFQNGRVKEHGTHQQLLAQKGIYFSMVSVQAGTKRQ

SMILES | efflux ratio at 5 µM [1] | fraction unbound [2] | Ki [3] | Ratio AUC [4] | SUV [5] | Ki [6] | Papp [7] | IC50 [8] | logD [9] | SUV [10] | IC50 [11] | Ratio IC50 [12] | Ratio [13] | fraction unbound [14] | Bmax [15] | Ratio [16]
CC1(C)NC[C@@](C)(c2cc(F)cc(F)c2)N(CC(=O)Nc2ccc3c(c2)C[C@@]2(C3)C(=O)Nc3ncccc32)C1=O | 20 | 0.333 | 110 pM | – | – | – | – | – | – | – | – | – | – | – | – | –
CN1C[C@@](C)(c2cc(F)cc(F)c2)N(CC#Cc2ccc3c(c2)C[C@@]2(C3)C(=O)Nc3ncccc32)C(=O)C12CCCC2 | – | 0.008 | 110 pM | 0.99% | 1.1 | – | – | – | 4.11 | 0.7 | – | – | 1.6 | – | – | –
CN1C[C@@H](c2cc(F)cc(F)c2)N(CC(=O)Nc2ccc3c(c2)C[C@@]2(C3)C(=O)Nc3ncccc32)C(=O)C1(C)C | – | 0.205 | 22 pM | – | 0.7 | – | 27 ×10⁻⁶ cm/s | – | – | 0.5 | – | – | – | – | – | –
CN1C[C@@](C)(c2cc(F)cc(F)c2)N(C/C=C/c2cnc3c(c2)C[C@@]2(C3)C(=O)Nc3ncccc32)C(=O)C12CCCC2 | 2 | 0.051 | 21 pM | – | 1.2 | – | 21 ×10⁻⁶ cm/s | – | 3.36 | 0.7 | – | – | 1.7 | – | – | –
CN1C[C@@](C)(c2cc(F)cc(F)c2)N(CC#Cc2cnc3c(c2)C[C@@]2(C3)C(=O)Nc3ncccc32)C(=O)C12CCCC2 | 1.5 | 0.031 | 19 pM | 2.64% | 1.3 | – | 17 ×10⁻⁶ cm/s | – | 3.41 | 0.7 | – | – | 1.9 | – | – | –
O=C(N[C@@H]1CC[C@@H](c2cccc(F)c2F)CN(CC(F)(F)F)C1=O)N1CCC(n2c(=O)[nH]c3ncccc32)CC1 [TELCAGEPANT] | 24 | 0.038 | – | 1.3% | – | – | – | – | – | – | – | – | – | – | – | –
CN1C[C@@](C)(c2cc(F)cc(F)c2)N(CCCc2cnc3c(c2)C[C@@]2(C3)C(=O)Nc3ncccc32)C(=O)C12CCCC2 | 1.8 | 0.061 | 45 pM | – | 1 | – | 23 ×10⁻⁶ cm/s | – | 3.16 | 0.6 | – | – | 1.7 | – | – | –
CC1(C)NC[C@@H](c2cc(F)cc(F)c2)N(CC(=O)Nc2ccc3c(c2)C[C@@]2(C3)C(=O)Nc3ncccc32)C1=O | 33 | 0.429 | 34 pM | 4.35% | – | – | – | – | – | – | – | – | – | 0.1 | – | –
CN1C[C@@](C)(c2cc(F)cc(F)c2)N(CCCc2ccc3c(c2)C[C@@]2(C3)C(=O)Nc3ncccc32)C(=O)C12CCCC2 | – | 0.002 | 500 pM | – | 0.8 | – | – | – | 4.33 | 0.6 | – | – | 1.3 | – | – | –

Results, then the molecule that gave them:

efflux ratio at 5 µM [1] | fraction unbound [2] | Ki [3] | Ratio AUC [4] | SUV [5] | Ki [6] | Papp [7] | IC50 [8] | logD [9] | SUV [10] | IC50 [11] | Ratio IC50 [12] | Ratio [13] | fraction unbound [14] | Bmax [15] | Ratio [16] | SMILES
1.7 | 0.043 | 46 pM | 3.12% | 1.7 | 33 pM | 25 ×10⁻⁶ cm/s | 97 pM | 3.39 | 0.9 | 390 pM | 4 | 2 | – | – | – | CN1C[C@@](C)(c2cc(F)cc(F)c2)N(CC(=O)Nc2ccc3c(c2)C[C@@]2(C3)C(=O)Nc3ncccc32)C(=O)C12CCCC2
14 | – | 17 pM | – | – | – | – | – | – | – | – | – | – | – | – | – | CN1C[C@@](C)(c2cc(F)cc(F)c2)N(CC(=O)Nc2cnc3c(c2)C[C@@]2(C3)C(=O)Nc3ncccc32)C(=O)C12CCCC2
9.3 | – | – | 6.61% | – | – | – | – | – | – | – | – | – | – | – | – | C[C@@]1(c2cc(F)cc(F)c2)CNC2(CCCC2)C(=O)N1CC(=O)Nc1ccc2c(c1)C[C@@]1(C2)C(=O)Nc2ncccc21
2.8 | 0.117 | 56 pM | 4.79% | 1.2 | – | 29 ×10⁻⁶ cm/s | – | – | 0.7 | – | – | 1.7 | 0.4 | – | – | CN1C[C@@](C)(c2cc(F)cc(F)c2)N(CC(=O)Nc2ccc3c(c2)C[C@@]2(C3)C(=O)Nc3ncccc32)C(=O)C1(C)C
25 | – | – | 2.9% | – | – | 28 ×10⁻⁶ cm/s | – | 2.35 | – | – | – | – | – | 24 nM | > 1000 | O=C(CN1C(=O)C2(CCCC2)NC[C@H]1c1cc(F)cc(F)c1)Nc1ccc2c(c1)C[C@@]1(C2)C(=O)Nc2ncccc21 [MK3207]
– | 0.002 | 94 pM | 0.53% | 1 | – | – | – | 4.15 | 0.7 | – | – | 1.4 | – | – | – | CN1C[C@@](C)(c2cc(F)cc(F)c2)N(C/C=C/c2ccc3c(c2)C[C@@]2(C3)C(=O)Nc3ncccc32)C(=O)C12CCCC2
